Measured values reported in ChEMBL document CHEMBL3739310, “Deguelins, Natural Product Modulators of NF1-Defective Astrocytoma Cell Growth Identified by High-Throughput Screening of Partially Purified Natural Product Extracts” (J Nat Prod, 2015).
Active and inactive are the calls of the source. The calls are words filed in the database; no cut-off is given here.

Legend:
[1] = Induction of ROS generation in Nf1 defective and Trp53 defective mouse K5001 cells at 10 uM after 6 hrs by DCFDA fluorogenic dye-based fluorimetric analysis; format: functional
Outline: (§1)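 Cells plated at 1000/well in black-wall, clear-bottom, polylysine-coated 384-well plates and treated 6 h with 10 μM compound or DMSO control. Carboxymethyl H2DCFDA (10 mM stock in DMSO) added at 25 μM final for the last 1 h. After two PBS washes, cell-associated fluorescence read bottom-mode at Ex 495/Em 529 nm. Result expressed as T/C ratio versus untreated controls, means ± SD.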

[2] = Induction of ROS generation in Nf1 defective and Trp53 defective mouse KR158 cells at 10 uM after 6 hrs DCFDA fluorogenic dye-based fluorimetric analysis; format: functional; outline: as §1
[3] = Induction of ROS generation in Nf1 defective and Trp53 defective mouse K1492 cells at 10 uM after 6 hrs DCFDA fluorogenic dye-based fluorimetric analysis; format: functional; outline: as §1
KR158 = assay: Induction of apoptosis in Nf1 defective and Trp53 defective mouse KR158 cells assessed as DNA fragmentation at 10 uM up to 48 hrs by ELISA; format: functional, cell-based
K5001 = assay: Induction of apoptosis in mouse Nf1 defective and Trp53 defective K5001 cells assessed as DNA fragmentation at 10 uM up to 48 hrs by ELISA; format: functional, cell-based
[4] = target: RAC-alpha serine/threonine-protein kinase (Mus musculus) (UniProt P31750); assay: Inhibition of AKT phosphorylation in Nf1 defective and Trp53 defective mouse K1492 cells; format: cell-based
[5] = target: RAC-alpha serine/threonine-protein kinase (Mus musculus) (UniProt P31750); assay: Inhibition of AKT phosphorylation in Nf1 defective and Trp53 defective mouse K5001 cells; format: cell-based
[6] = Growth inhibition of Nf1 defective and Trp53 defective mouse K1492 cells after 2 days by XTT assay; settings: K1492, 2 days
[7] = Growth inhibition of Nf1 defective and Trp53 defective mouse KR158 cells after 2 days by XTT assay; settings: KR158, 2 days
[8] = Growth inhibition of Nf1 defective and Trp53 defective mouse K5001 cells after 2 days by XTT assay; settings: K5001, 2 days
[9] = Growth inhibition of Nf1 defective and Trp53 defective mouse primary astrocytes after 2 days by XTT assay; settings: Astrocyte
[10] = Growth inhibition of Nf1 defective and Trp53 defective mouse KR158 cells at 80 uM after 2 days by XTT assay; settings: KR158, 2 days, read-out: GI

RAC-alpha serine/threonine-protein kinase (Mus musculus), sequence (P31750 whole entry): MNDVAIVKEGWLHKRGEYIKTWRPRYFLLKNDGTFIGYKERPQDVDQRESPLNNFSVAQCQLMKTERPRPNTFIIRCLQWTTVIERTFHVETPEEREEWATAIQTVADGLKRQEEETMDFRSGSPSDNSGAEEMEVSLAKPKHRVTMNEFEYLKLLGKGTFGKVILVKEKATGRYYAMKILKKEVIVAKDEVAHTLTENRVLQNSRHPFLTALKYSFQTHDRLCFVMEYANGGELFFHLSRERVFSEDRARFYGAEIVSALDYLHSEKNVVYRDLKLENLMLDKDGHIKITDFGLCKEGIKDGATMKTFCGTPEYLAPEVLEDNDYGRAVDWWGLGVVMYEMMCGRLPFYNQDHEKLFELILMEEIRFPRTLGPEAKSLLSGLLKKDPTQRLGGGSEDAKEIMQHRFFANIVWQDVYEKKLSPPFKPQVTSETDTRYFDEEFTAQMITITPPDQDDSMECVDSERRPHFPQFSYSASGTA

**Q.** For `COc1cc2c(cc1OC)[C@@H]1C(=O)c3ccc4c(c3O[C@@H]1CO2)C=CC(C)(C)O4` [DEGUELIN], which “fold change (FC)” value [1] is on record?
**A.** The value was 3.5.

**Q.** And the “fold change (FC)” value [2]?
**A.** The value was 3.9.

**Q.** And the “fold change (FC)” value [3]?
**A.** The value was 5.6.

**Q.** And the Activity (KR158)?
**A.** The Activity was “inactive”.

**Q.** And the Activity (K5001)?
**A.** The Activity was “inactive”.

**Q.** And the inhibition [4]?
**A.** Its inhibition is “inactive”.

**Q.** What about the inhibition [5] of the same compound?
**A.** The inhibition was “inactive”.

**Q.** What about the IC50 [6] of the same compound?
**A.** The IC50 was over 80 µM.

**Q.** What about the IC50 [7] of the same compound?
**A.** The IC50 was 12.6 µM.

**Q.** What about the IC50 [8] of the same compound?
**A.** Its IC50 is 1.2 µM.

**Q.** What about the IC50 [9] of the same compound?
**A.** The IC50 was over 80 µM.

**Q.** For `COc1cc2c(cc1OC)-c1c(oc3c4c(ccc3c1=O)OC(C)(C)C=C4)CO2` [DEHYDRODEGUELIN], which Activity (KR158) is on record?
**A.** The Activity was “inactive”.

**Q.** And the Activity (K5001)?
**A.** Its Activity is “inactive”.

**Q.** And the inhibition [4]?
**A.** Its inhibition is “inactive”.

**Q.** And the inhibition [5]?
**A.** Its inhibition is “inactive”.

**Q.** And the IC50 [6]?
**A.** The IC50 was over 80 µM.

**Q.** And the IC50 [7]?
**A.** The IC50 was over 80 µM.

**Q.** And the IC50 [8]?
**A.** The IC50 was 1.2 µM.

**Q.** And the IC50 [9]?
**A.** The IC50 was over 80 µM.

**Q.** What about the inhibition of growth at 80 µM [10] of the same compound?
**A.** The inhibition of growth at 80 µM was 40%.
